The target in assay [1] is T1, Polyunsaturated fatty acid 5-lipoxygenase (Homo sapiens, UniProt P09917).
T1 sequence (P09917 whole entry): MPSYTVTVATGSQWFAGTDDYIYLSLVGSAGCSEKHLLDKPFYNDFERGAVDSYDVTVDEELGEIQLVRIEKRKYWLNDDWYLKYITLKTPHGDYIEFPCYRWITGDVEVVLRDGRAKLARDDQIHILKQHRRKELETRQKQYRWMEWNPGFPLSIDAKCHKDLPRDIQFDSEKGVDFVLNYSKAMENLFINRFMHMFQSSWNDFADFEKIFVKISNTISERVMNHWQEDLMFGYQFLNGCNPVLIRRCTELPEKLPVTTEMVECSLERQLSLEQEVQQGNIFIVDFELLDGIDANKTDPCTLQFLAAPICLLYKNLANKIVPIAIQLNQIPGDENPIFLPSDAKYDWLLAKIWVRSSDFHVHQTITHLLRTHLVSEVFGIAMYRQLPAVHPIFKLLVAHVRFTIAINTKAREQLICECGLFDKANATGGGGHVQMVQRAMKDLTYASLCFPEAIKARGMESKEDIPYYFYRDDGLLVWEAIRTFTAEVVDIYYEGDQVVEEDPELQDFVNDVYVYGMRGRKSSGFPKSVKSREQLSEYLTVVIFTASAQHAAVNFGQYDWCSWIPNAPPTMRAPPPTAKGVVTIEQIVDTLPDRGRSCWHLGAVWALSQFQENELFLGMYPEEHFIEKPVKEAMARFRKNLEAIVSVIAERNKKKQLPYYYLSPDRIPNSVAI
In words: Inhibition of 5-lipoxygenase in human neutrophils assessed as inhibition of A23187-induced product formation using arachidonic acid as substrate preincubated for 15 mins followed by substrate and A23187 addition measured after 10 mins by RP-HPLC method. The procedure, abridged: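 Freshly isolated human neutrophils (5×10^6, from leukocyte concentrates by dextran sedimentation and Nycoprep) were taken up in 1 mL PBS pH 7.4 with 1 mg/mL glucose and 1 mM CaCl2. Cells were preincubated 15 min at 37 °C with compound or 0.1% DMSO, then stimulated with 2.5 μM A23187 plus 20 μM arachidonic acid for 10 min at 37 °C. The reaction was stopped with methanol on ice, and LTB4 all-trans isomers and 5-H(P)ETE were measured by RP-HPLC. IC50 was read graphically from 4-5 concentrations; 3-4 independent experiments.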

The target of assay [2] is T1, Polyunsaturated fatty acid 5-lipoxygenase. In words: Inhibition of recombinant human 5-lipoxygenase expressed in Escherichia coli BL21 using arachidonic acid as substrate preincubated for 15 mins followed by substrate addition measured after 10 mins by RP-HPLC method. The method in brief: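 5-LO expressed in E. coli BL21 (pT3-5-LO) was semi-purified on ATP-agarose; 0.5 µg was used in 1 mL PBS with 1 mM EDTA and 1 mM ATP. Compound or 0.1% DMSO was preincubated 15 min at 4 °C, then samples were prewarmed 30 s at 37 °C. Reaction was started with 2 mM CaCl2 plus 20 μM AA and run 10 min at 37 °C. It was stopped with cold methanol, and products were measured by RP-HPLC. IC50 was read graphically from 4-5 concentrations; n = 3-4.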

In assay [3] the test system is Mus musculus. Kind of assay: Anti-inflammatory activity in CD-1 mouse model of Zymosan-induced peritonitis assessed as inflammatory cells in peritoneal lavage at 1 mg/kg, ip pretreated for 30 mins followed by Zymosan injection measured after 4 hrs (reference value: 7 +/- 0.47 10^6No_unit). The format is functional.
Assay [4] deals with Mus musculus. Kind of assay: Anti-inflammatory activity in CD-1 mouse assessed as inhibition of carrageenan-induced paw edema at 1 mg/kg, ip pretreated for 30 mins followed by carrageenan injection measured after 4 hrs by hydroplethismometric method relative to control. The format is functional. The conditions noted are these: CD-1, ip. The procedure, abridged: (§1)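 Male CD-1 mice (35–40 g), n = 6 per group, given compound or vehicle (DMSO) i.p. 30 min before a subplantar injection of 50 μL 1% (w/v) carrageenan under light enflurane anaesthesia. Paw volume was read by hydroplethysmometer before injection (basal) and at 2, 4, 6, 24, 48 and 72 h. Data are mean ± SEM; two-way ANOVA with Bonferroni post test.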
(In the carrageenan paw model, swelling and tenderness develop within hours.)

Assay [5] addresses T2, Polyunsaturated fatty acid 5-lipoxygenase (Homo sapiens) (UniProt P09917).
T2 sequence (whole entry): T1 sequence (P09917 whole entry)
Kind of assay: Non-competitive inhibition of recombinant human 5-lipoxygenase expressed in Escherichia coli BL21 using varying levels of arachidonic acid as substrate preincubated for 15 mins followed by substrate addition measured after 10 mins by RP-HPLC method. The method in brief:
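Semi-purified recombinant 5-LO (0.5 µg, E. coli BL21) in PBS with 1 mM EDTA and 1 mM ATP was preincubated 15 min at 4 °C with compound or 0.1% DMSO, then prewarmed 30 s at 37 °C. Reaction was started with 2 mM CaCl2 plus varying arachidonic acid concentrations and run 10 min at 37 °C. Products were measured by RP-HPLC as percent of control; n = 3.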

Assay [6] deals with Mus musculus. In words: Anti-inflammatory activity in CD-1 mouse model of Zymosan-induced peritonitis assessed as LTC4 level in peritoneal lavage at 1 mg/kg, ip pretreated for 30 mins followed by Zymosan injection measured after 30 mins by EIA (reference value: 10.48 +/- 1.72 ng/ml). It counts as functional.
In assay [7] the test system is Mus musculus. In words: Anti-inflammatory activity in CD-1 mouse assessed as inhibition of carrageenan-induced paw edema at 1 mg/kg, ip pretreated for 30 mins followed by carrageenan injection measured up to 48 hrs by hydroplethismometric method. The format is functional, organism-based. The method in brief:
as §1

Assay [8] relates to Mus musculus. In words: Anti-inflammatory activity in CD-1 mouse model of Zymosan-induced peritonitis assessed as inflammatory cells in peritoneal lavage at 10 mg/kg, ip pretreated for 30 mins followed by Zymosan injection measured after 4 hrs (reference value: 7 +/- 0.47 10^6No_unit). The format is functional.
In assay [9] the test system is Mus musculus. Kind of assay: Anti-inflammatory activity in CD-1 mouse model of Zymosan-induced peritonitis assessed as LTC4 level in peritoneal lavage at 10 mg/kg, ip pretreated for 30 mins followed by Zymosan injection measured after 30 mins by EIA (reference value: 10.48 +/- 1.72 ng/ml). It counts as functional.
Assay [10] relates to Mus musculus. In words: Anti-inflammatory activity in CD-1 mouse assessed as inhibition of carrageenan-induced paw edema at 1 mg/kg, ip pretreated for 30 mins followed by carrageenan injection measured up to 72 hrs by hydroplethismometric method. It counts as functional, organism-based. The method in brief:
as §1

Here are results for 15 compounds from ChEMBL document CHEMBL3994578, “Optimization of benzoquinone and hydroquinone derivatives as potent inhibitors of human 5-lipoxygenase” (Eur J Med Chem, 2017).

Structures are written as SMILES. Active and inactive are the calls of the source. The rule behind the calls is not given here.

In general, IC50 refers to the midpoint of a concentration-inhibition curve. In the case of `COC1=CC(=O)C(OC)=C(C(O)CCCCCCCCCO)C1=O` (stereo not drawn), the IC50 in assay [1] was 660 nM; in assay [2], 1460 nM.

For `COC1=CC(=O)C(OC)=C(CCCCCCCCCCO)C1=O`, the IC50 in assay [1] amounted to 550 nM; in [2], 1750 nM.

For the compound `CCCCCCCCCCCc1c(O)c(O)cc(OC)c1OC`, the IC50 is 30 nM in [1] and 100 nM in [2].

For the compound `CCCCCCCCCCCCc1c(O)c(O)cc(OC)c1OC`, the 50% inhibitory concentration (IC50) came to 90 nM in [1] and 240 nM in [2].

A word on the inhibition in vivo: it is the drop in the measured response relative to a control, in per cent. `CCCCCCCCCCCCCC1=C(OC)C(OC)=CC(=O)C1=O`: the Activity in the assay on Mus musculus [3] is 3.78 10^6 cells; in the assay on Mus musculus [6], 0.14 ng/mL. For the same compound, in the assay with Mus musculus [4], the inhibition in vivo at 1 mg/kg was 75%. The inhibition result (in [5]; in the assay with Mus musculus [7]) was “Active” throughout.

In the case of `COC1=CC(=O)C(=O)C(CCCCCCCCCCO)=C1OC`, the concentration for half-maximal inhibition (IC50) is 360 nM in assay [1] and 1080 nM in [2].

Consider `COC1=CC(=O)C(=O)C(CCCCCCCCCCCO)=C1OC`, for which the IC50 in assay [1] is 120 nM; in [2], 1960 nM.

For the compound `CC(c1cc2ccccc2s1)N(O)C(N)=O` (stereo not drawn) [ZILEUTON], the Activity was 2.88 10^6 cells in the assay with Mus musculus [8] and 3.35 ng/mL with Mus musculus [9].

Consider `CCCCCCCCCCCCCc1c(O)c(O)cc(OC)c1OC`, for which the Activity was 3.08 10^6 cells in the assay on Mus musculus [3] and 1.58 ng/mL in the assay with Mus musculus [6]. Further, the IC50 in assay [1] is 28 nM; in assay [2], 60 nM. Also, the inhibition in vivo at 1 mg/kg in the assay with Mus musculus [4] stood at 77.4%. In addition, the inhibition entry (in assay [5]; in the assay on Mus musculus [10]) was “Active” in each case.

In the case of `CCCCCCCCCCCCCc1c(O)c(OC)cc(O)c1OC`, the figures for the half-inhibitory concentration (IC50) in assay [1] and in assay [2] were 310 nM and 260 nM, respectively.

As for `COC1=CC(=O)C(OC)=C(C(CCCCCCCCCO)OC(C)=O)C1=O` (stereo not drawn), the results for the IC50 in [1] and in [2] were 1620 nM and 490 nM, respectively.

In the case of `CCCCCCCCCCCCCc1c(O)c(O)cc(OC)c1O`, the IC50 in [1] stood at 1600 nM; in [2], 290 nM.

On to `COC1=CC(=O)C(=O)C(CCCCCCCCO)=C1OC`, for which the IC50 in assay [1] stood at 150 nM; in assay [2], 220 nM.

As for `COC1=CC(=O)C(OC)=C(CCCCCCCCCCCO)C1=O`, the IC50 worked out at 200 nM in assay [1] and 1510 nM in assay [2].

As for `COC1=CC(=O)C(OC)=C(CCCCCCCCO)C1=O`, the concentration for half-maximal inhibition (IC50) was 330 nM in [1] and 1840 nM in [2].
